Laboratory results taken from publication PMC11539005 (RSC Advances, 2024).
“And” between values parts separate entries of the source, which are not always exact repeats. Identical values can stand only once.

Tests used:
MCF-7 = assay: MTT anti-proliferative assay on MCF-7; type: cell-based; conditions: Homo sapiens, MCF7, read-out: MCF-7 (IC50)
How it was run: (§1)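 Human MCF-7 and HepG2 cancer cell lines exposed to test compounds. Anti-proliferative IC50 given in μM. Each reported value is the mean of IC50 values from three separate experiments.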

HepG2 = assay: MTT anti-proliferative assay on HepG2; type: cell-based; conditions: Homo sapiens, HepG2, read-out: HepG2 (IC50)
How it was run: as §1

MCF-7 cells [1] = assay: Apoptosis assay; type: cell-based; conditions: MCF-7, 0.06 µM, 72 h
PIK3α = PIK3α (Homo sapiens, UniProt P42336); assay: Kinase profiling test, PIK3α; type: biochemical
PIK3α, sequence (P42336 whole entry): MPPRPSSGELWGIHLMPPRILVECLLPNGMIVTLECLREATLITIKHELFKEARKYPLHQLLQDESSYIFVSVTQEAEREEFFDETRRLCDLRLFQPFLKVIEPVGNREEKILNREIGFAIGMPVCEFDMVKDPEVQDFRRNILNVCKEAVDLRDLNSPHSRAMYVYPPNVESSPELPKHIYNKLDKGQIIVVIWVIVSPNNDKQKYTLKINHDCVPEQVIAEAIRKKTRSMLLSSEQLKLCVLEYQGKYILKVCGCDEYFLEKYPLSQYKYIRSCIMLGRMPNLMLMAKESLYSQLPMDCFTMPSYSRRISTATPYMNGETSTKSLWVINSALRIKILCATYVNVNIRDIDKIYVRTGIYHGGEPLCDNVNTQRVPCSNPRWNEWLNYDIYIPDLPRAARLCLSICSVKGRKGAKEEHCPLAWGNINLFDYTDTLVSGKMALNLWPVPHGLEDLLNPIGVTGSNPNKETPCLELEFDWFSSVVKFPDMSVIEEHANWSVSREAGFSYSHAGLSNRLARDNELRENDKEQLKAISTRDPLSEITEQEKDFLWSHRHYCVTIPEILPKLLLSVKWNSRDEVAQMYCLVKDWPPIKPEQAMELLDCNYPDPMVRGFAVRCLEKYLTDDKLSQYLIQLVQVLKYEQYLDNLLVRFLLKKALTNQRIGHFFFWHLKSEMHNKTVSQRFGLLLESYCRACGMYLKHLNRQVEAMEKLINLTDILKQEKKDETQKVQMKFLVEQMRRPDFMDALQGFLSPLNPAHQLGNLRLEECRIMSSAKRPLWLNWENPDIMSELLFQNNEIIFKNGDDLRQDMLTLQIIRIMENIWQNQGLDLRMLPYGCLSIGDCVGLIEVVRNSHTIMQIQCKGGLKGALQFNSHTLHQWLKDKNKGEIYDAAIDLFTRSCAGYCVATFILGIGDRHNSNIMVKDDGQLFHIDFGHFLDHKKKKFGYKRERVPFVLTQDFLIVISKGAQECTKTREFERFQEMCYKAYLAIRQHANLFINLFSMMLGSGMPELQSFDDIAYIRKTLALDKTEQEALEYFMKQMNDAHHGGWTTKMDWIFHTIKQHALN
PIK3α, sequence (P27986 whole entry partner): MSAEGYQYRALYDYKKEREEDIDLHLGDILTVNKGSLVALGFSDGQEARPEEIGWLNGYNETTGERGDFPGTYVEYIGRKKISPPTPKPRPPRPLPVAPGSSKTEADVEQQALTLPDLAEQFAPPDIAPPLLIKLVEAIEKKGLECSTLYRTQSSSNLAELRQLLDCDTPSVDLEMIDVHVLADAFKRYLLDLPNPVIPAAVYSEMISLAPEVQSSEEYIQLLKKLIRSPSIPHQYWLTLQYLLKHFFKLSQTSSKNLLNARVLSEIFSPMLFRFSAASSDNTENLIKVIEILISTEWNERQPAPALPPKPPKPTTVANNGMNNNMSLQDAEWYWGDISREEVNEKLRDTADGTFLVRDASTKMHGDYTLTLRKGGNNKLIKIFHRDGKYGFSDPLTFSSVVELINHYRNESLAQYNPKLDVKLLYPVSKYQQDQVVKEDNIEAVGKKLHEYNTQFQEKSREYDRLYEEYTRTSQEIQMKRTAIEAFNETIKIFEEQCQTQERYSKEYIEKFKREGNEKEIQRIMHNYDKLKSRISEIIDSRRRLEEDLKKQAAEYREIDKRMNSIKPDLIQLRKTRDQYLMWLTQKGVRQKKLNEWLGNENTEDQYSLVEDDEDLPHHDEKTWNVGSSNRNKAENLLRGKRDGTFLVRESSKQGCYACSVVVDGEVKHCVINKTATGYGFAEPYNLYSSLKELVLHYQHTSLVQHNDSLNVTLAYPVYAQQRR

EGFR = EGFR (Homo sapiens, UniProt P00533); assay: Kinase profiling test, EGFR; type: biochemical
caspase-8 = assay: RT-PCR caspase-8 expression in MCF-7 cells; type: cell-based; conditions: MCF-7, 0.06 µM; control 1
MCF-7 cells [2] = assay: Cell cycle analysis by flow cytometry; type: cell-based; conditions: MCF-7, 0.06 µM, 72 h
CDK8 = CDK8 (Homo sapiens, UniProt P49336); assay: Kinase profiling test, CDK8; type: biochemical; conditions: CDK8 IC50 (mean ± SD)
CDK8, sequence (P49336 whole entry): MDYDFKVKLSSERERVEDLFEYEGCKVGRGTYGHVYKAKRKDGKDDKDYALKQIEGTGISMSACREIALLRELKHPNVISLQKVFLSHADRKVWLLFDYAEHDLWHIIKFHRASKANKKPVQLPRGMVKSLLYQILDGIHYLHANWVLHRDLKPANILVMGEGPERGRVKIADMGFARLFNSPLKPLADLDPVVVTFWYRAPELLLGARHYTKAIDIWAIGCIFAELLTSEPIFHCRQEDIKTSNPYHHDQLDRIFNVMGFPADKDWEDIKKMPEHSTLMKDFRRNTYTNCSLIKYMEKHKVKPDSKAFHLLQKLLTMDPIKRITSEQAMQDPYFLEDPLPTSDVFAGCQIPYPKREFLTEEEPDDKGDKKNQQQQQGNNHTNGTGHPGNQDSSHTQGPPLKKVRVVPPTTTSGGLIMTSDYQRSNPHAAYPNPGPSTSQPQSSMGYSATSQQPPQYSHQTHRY
CDK8, sequence (P24863 whole entry partner): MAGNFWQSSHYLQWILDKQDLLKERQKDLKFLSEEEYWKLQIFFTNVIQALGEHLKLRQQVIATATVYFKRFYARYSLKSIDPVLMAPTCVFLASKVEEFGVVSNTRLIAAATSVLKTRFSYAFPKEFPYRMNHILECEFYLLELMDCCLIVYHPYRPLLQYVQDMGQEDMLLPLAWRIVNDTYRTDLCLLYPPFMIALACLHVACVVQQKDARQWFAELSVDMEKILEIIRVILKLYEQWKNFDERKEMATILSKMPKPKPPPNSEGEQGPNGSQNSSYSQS

BRAF = BRAF (Homo sapiens, UniProt P15056); assay: Kinase profiling test, BRAF; type: biochemical
BRAF, sequence (P15056 whole entry): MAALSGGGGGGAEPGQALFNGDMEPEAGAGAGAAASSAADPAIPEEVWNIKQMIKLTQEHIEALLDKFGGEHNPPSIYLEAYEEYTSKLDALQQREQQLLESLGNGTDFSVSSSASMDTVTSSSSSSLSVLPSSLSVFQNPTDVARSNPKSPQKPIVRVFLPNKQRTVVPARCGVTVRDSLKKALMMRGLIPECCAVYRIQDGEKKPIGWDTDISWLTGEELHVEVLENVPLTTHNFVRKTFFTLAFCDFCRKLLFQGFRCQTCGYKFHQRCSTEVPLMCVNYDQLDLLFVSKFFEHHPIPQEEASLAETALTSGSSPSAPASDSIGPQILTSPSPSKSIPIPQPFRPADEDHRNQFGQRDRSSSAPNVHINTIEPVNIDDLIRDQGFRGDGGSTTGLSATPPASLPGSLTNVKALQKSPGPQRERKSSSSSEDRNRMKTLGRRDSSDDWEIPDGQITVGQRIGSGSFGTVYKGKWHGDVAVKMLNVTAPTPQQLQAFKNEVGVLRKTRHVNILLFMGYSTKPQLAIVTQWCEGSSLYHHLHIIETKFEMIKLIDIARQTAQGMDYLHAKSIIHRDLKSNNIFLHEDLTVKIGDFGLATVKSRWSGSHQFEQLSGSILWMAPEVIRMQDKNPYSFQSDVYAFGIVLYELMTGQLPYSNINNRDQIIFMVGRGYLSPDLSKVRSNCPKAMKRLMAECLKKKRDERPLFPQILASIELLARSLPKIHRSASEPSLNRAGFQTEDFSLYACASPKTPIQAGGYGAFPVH

VEGFR-2 = VEGFR-2 (Homo sapiens, UniProt P35968); assay: biochemical
VEGFR-2, sequence (P35968 20-1356): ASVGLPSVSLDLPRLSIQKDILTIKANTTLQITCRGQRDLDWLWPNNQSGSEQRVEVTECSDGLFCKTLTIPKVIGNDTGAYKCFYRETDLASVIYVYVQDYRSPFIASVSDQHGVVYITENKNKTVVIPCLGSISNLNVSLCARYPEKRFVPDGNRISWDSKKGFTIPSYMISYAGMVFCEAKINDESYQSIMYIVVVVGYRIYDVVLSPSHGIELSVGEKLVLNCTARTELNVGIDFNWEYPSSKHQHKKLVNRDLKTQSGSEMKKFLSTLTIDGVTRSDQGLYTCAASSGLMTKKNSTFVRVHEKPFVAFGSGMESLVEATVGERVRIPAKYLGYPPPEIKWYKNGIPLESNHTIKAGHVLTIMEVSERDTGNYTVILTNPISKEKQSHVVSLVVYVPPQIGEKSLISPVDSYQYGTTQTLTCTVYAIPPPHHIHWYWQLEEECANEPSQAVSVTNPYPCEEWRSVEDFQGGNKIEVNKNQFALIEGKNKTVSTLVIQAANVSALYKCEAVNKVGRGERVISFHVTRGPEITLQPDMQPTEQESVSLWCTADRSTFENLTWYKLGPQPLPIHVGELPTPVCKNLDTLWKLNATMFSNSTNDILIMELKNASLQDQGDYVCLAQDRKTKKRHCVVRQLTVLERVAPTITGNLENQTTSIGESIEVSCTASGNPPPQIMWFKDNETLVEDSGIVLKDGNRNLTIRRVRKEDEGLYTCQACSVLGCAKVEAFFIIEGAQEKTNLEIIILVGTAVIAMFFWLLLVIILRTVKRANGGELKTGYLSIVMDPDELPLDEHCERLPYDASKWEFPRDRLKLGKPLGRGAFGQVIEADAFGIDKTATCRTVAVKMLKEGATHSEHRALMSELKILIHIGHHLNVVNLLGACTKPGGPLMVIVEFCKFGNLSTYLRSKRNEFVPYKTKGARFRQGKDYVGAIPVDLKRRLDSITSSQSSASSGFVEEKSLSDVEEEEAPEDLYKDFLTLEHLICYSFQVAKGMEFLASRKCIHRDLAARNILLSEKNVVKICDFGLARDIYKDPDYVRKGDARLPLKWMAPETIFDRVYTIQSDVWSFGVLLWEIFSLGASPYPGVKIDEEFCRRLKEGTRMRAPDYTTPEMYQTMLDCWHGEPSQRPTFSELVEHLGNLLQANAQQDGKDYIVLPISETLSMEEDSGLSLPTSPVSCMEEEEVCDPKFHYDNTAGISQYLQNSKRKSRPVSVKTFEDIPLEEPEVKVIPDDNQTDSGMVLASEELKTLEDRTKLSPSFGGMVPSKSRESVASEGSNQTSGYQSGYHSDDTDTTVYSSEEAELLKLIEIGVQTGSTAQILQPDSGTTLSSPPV

caspase-9 = assay: RT-PCR caspase-9 expression in MCF-7 cells; type: cell-based; conditions: MCF-7, 0.06 µM; control 1
WI-38 = assay: Safety assay: cytotoxicity against normal human lung cells; type: cell-based
How it was run: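 Normal human lung WI-38 cells exposed to test compound for in vitro cytotoxicity. IC50 in μM is the mean of IC50 values from three separate experiments. Selectivity index = IC50 in WI-38 / IC50 in MCF-7 or HepG2 cancer cells.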

CCOC(=O)c1nn(-c2cccc(Cl)c2)/c(=N/N=C(\C)c2ccc(NC(=O)c3ccc(Cl)cc3)cc2)s1 [Compound 21b, Ethyl (Z)-5-(((E)-1-(4-(4-Chlorobenzamido)phenyl)ethylidene)hydrazono)-4-(3-chlorophenyl)-4,5-dihydro-1,3,4-thiadiazole-2-carboxylate]
IC50 (MCF-7): 140 ± 10 nM
IC50 (HepG2): 130 ± 10 nM

CC(=O)c1nn(-c2ccc(C)cc2)/c(=N/N=C(\C)c2ccc(NC(=O)c3ccccc3)cc2)s1 [Compound 20b, N-(4-((E)-1-(((Z)-5-Acetyl-3-(p-tolyl)-1,3,4-thiadiazol-2(3H)-ylidene)hydrazono)ethyl)phenyl) benzamide]
Late apoptosis (MCF-7 cells [1]; control 0.24): 15.99%
Early apoptosis (MCF-7 cells [1]; control 0.61): 18.48%
Necrosis (MCF-7 cells [1]; control 1.43): 4.14%
Total apoptosis (MCF-7 cells [1]; untreated 0.85): 34.47%
IC50 (PIK3α): 2140 ± 95 nM
IC50 (EGFR): 1430 ± 85 nM
Caspase-8 RT-PCR (fold change) (caspase-8): 3.42 fold change and 3.4176 fold change
Cell cycle distribution % G2/M (MCF-7 cells [2]; control 13.72): 11.99%
Cell cycle distribution % S (MCF-7 cells [2]; control 23.91): 18.76%
Cell cycle distribution % G0-G1 (MCF-7 cells [2]; control 62.37): 69.25%
IC50 (CDK8): 266 ± 58 nM
IC50 (MCF-7): 50 ± 10 nM
IC50 (BRAF): 5.84 ± 0.25 µM
IC50 (VEGFR-2; VEGFR-2 IC50, mean of three experiments): 51.1 nM and 51 nM
IC50 (VEGFR-2; VEGFR-2 inhibition): 24 nM
Caspase-9 RT-PCR (fold change) (caspase-9): 5.44 fold change and 5.4353 fold change
IC50 (WI-38; Homo sapiens, WI-38, read-out: WI-38 IC50): 190 ± 10 nM
Selectivity index HepG2 (WI-38; SI = IC50 in normal cells (WI-38)/IC50 in HepG2): 1.4
Selectivity index MCF-7 (WI-38; SI = IC50 in normal cells (WI-38)/IC50 in MCF-7): 3.8
IC50 (HepG2): 140 ± 10 nM

CNC(=O)c1cc(Oc2ccc(NC(=O)Nc3ccc(Cl)c(C(F)(F)F)c3)cc2)ccn1 [Sorafenib, reference compound]
IC50 (MCF-7): 140 ± 30 nM
IC50 (HepG2): 130 ± 30 nM

CC(=O)c1nn(-c2ccccc2Cl)/c(=N/N=C(\C)c2ccc(NC(=O)c3ccccc3)cc2)s1 [Compound 20a, N-(4-((E)-1-(((Z)-5-Acetyl-3-(2-chlorophenyl)-1,3,4-thiadiazol-2(3H)-ylidene)hydrazono)ethyl)phenyl)benzamide]
IC50 (MCF-7): 60 ± 10 nM
IC50 (HepG2): 130 ± 10 nM

CC(=O)Nc1ccc(/C(C)=N/N=c2\sc(C(C)=O)nn2-c2ccc(C)cc2)cc1 [Compound 16, N-(4-((E)-1-(((Z)-5-Acetyl-3-(p-tolyl)-1,3,4-thiadiazol-2(3H)-ylidene)hydrazono)ethyl)phenyl) acetamide]
IC50 (MCF-7): 1250 ± 20 nM
IC50 (HepG2): 9920 ± 220 nM

CCOC(=O)c1nn(-c2cccc(Cl)c2)/c(=N/N=C(\C)c2ccc(NC(=O)c3ccccc3)cc2)s1 [Compound 21a, Ethyl (Z)-5-(((E)-1-(4-benzamidophenyl)ethylidene)hydrazono)-4-(3-chlorophenyl)-4,5-dihydro-1,3,4-thiadiazole-2-carboxylate]
IC50 (MCF-7): 190 ± 10 nM
IC50 (HepG2): 150 ± 10 nM
